# Experimental data published in ChEMBL document CHEMBL1122934, “Angiotensin-converting enzyme inhibitors. New orally active antihypertensive (mercaptoalkanoyl)- and [(acylthio)alkanoyl]glycine derivatives” (J Med Chem, 1985).
# Legend:
# [1] = target: T1, Angiotensin-converting enzyme (Oryctolagus cuniculus, UniProt P12822); test: In vitro inhibitory activity against rabbit lung Angiotensin I converting enzyme at pH 8.3
# T1 sequence (P12822 whole entry): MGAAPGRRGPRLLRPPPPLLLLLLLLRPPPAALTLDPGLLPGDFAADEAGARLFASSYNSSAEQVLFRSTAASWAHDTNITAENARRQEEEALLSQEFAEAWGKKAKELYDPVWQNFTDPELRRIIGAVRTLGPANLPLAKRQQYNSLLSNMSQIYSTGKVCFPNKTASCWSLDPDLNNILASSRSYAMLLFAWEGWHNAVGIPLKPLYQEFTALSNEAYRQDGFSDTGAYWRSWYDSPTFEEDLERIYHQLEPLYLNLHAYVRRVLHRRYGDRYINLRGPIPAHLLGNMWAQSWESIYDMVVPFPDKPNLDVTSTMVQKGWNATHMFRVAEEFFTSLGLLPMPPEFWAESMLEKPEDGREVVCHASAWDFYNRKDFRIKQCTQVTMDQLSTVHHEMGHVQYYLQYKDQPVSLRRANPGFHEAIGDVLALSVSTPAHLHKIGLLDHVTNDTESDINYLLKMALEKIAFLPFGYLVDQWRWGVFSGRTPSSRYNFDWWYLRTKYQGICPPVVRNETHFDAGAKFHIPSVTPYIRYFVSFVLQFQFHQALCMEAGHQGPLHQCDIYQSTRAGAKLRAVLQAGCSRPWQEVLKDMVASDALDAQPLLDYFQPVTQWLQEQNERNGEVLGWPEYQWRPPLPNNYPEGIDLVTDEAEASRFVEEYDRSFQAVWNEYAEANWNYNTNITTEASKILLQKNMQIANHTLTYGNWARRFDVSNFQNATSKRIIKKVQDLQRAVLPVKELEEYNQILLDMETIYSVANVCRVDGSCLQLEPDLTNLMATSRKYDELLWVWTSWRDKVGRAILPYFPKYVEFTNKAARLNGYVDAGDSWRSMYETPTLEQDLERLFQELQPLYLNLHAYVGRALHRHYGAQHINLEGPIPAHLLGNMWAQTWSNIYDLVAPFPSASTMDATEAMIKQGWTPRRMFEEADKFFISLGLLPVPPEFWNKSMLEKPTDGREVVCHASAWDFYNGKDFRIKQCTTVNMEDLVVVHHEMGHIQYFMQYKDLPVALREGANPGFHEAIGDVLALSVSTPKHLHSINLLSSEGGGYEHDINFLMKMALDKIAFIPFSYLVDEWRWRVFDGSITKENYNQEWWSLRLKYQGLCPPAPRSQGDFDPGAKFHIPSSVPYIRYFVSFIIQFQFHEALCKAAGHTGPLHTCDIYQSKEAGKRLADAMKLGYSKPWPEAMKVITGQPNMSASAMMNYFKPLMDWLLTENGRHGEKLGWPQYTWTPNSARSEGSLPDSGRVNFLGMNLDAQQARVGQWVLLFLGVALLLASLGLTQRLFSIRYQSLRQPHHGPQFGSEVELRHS
# [2] = target: T2, Angiotensin-converting enzyme (Rattus norvegicus) (UniProt P47820); test: Peroral dose required to inhibit angiotensin I induced vasopressor response in normotensive conscious rats; format: functional
# T2 sequence (whole entry): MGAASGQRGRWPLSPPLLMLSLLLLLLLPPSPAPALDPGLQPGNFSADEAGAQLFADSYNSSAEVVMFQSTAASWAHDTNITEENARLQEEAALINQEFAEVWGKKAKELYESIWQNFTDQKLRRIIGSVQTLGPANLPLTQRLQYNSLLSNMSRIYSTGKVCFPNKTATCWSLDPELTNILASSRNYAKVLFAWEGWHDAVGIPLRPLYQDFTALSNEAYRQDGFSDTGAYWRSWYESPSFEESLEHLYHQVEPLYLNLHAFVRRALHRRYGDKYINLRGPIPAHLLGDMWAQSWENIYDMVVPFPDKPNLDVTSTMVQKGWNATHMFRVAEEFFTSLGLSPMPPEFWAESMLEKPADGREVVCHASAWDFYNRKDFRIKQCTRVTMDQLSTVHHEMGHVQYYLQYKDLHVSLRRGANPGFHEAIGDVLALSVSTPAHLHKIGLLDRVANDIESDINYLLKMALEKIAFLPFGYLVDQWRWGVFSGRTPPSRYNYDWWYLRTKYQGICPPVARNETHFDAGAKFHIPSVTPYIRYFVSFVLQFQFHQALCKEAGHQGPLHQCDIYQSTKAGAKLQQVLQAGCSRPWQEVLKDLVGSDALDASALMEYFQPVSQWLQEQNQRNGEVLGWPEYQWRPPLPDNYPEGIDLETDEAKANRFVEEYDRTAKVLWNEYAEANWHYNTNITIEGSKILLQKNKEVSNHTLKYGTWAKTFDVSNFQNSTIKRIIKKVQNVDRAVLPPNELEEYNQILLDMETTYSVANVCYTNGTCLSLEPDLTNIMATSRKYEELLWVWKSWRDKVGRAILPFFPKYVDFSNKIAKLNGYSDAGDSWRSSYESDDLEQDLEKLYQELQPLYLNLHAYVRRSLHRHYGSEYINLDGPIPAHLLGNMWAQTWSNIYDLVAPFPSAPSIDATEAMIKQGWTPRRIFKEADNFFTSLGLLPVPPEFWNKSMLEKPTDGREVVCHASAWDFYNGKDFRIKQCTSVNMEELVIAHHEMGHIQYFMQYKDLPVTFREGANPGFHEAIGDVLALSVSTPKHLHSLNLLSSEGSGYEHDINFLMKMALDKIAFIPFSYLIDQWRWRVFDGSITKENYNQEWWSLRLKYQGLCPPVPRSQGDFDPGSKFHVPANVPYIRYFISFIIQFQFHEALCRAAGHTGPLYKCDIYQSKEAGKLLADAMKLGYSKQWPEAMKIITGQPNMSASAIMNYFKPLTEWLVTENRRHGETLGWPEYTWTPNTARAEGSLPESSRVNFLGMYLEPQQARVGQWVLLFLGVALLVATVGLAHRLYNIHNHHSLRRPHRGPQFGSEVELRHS
# Procedure, shortened: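 Male normotensive rats with aortic and vena caval catheters, used ≥6 days later while restrained; angiotensins I and II 0.25 μg/kg iv every 10 min. One oral inhibitor dose in 0.5% gum tragacanth suspension; angiotensin I repeated every 10 min for ≥2 h. Maximum inhibition as % of initial response; ID50 from dose-response plot.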
# Canis familiaris = test: Peroral dose required to inhibit angiotensin I induced vasopressor response in normotensive conscious dogs; format: functional; conditions: Canis lupus familiaris, po; read-out: ID50 (the source's name)
# Procedure, shortened: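 Six conscious normotensive dogs; pressor response to angiotensin I 0.25 μg/kg iv. Inhibitor given orally at 0.01–1 mg/kg, vehicle 0.3 M KH₂PO₄ buffer, weekly intervals in a three-way crossover with vehicle control.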
IC50 [1] [µM],ID50 [2] [mg/kg],Compound,ED50 (Canis familiaris) [mg/kg]
0.64,–,CCN1CCCC1CN(CC(=O)O)C(=O)C(C)CS (centres undefined),–
0.019,–,Cc1cccc(N(CC(=O)O)C(=O)C(C)CS)c1 (centres undefined),–
0.13,–,CC(CS)C(=O)N(C)CC(=O)O (centres undefined),–
> 100,25,C[C@@H](CSC(=O)C(C)(C)C)C(=O)N(CC(=O)O)C1CCCC1,–
0.079,–,CC(CS)C(=O)N(C1CC1)C(C)C(=O)O (centres undefined),–
0.082,0.15,CC(=O)SCC(C)C(=O)N(CC(=O)O)C1CCCC1 (centres undefined),–
0.44,–,CC(CS)C(=O)N(CC(=O)O)CC1CC2CC(C1C)C2(C)C (centres undefined),–
0.14,–,CC(=O)SCC(C)C(=O)N(CC(=O)O)C[C@H]1CC2CC(C1C)C2(C)C (some centres undefined),–
–,0.06,CC(=O)SCC(C)C(=O)N(CC(=O)O)C1CCCCCC1 (centres undefined),–
0.28,–,CC(CS)C(=O)N(CC(=O)O)C1CCS(=O)(=O)C1 (centres undefined),–
–,0.05,CC(CS)C(=O)N(CC(=O)O)C1CCCCCC1 (centres undefined),–

# Continued, compound first:
Compound,IC50 [1] [µM],ID50 [2] [mg/kg],ED50 (Canis familiaris) [mg/kg]
CC(CS)C(=O)N(CC(=O)O)Cc1ccco1 (centres undefined),0.17,–,–
CC(=O)SCC(C)C(=O)N(CC(=O)O)C1CCC1 (centres undefined),0.22,–,–
C#CCN(CC(=O)O)C(=O)C(C)CS (centres undefined),0.27,–,–
CSc1cccc(N(CC(=O)O)C(=O)C(C)CSC(C)=O)c1 (centres undefined),0.075,–,–
CC(=O)SCC(C)C(=O)N(CC(=O)O)C1CCCCC1 (centres undefined),0.27,–,–
CC(CS)C(=O)N(CC(=O)O)C[C@H]1CC2CC(C1C)C2(C)C (some centres undefined),0.16,–,–
CC(S)C(=O)NCC(=O)O (centres undefined) [TIOPRONIN],1.9,–,–
CC(CS)C(=O)N(CC(=O)O)C1CCCC1 (centres undefined),–,0.15,–
CC(=O)SCC(C)C(=O)N(CC(=O)O)c1ccc(F)cc1 (centres undefined),0.6,–,–
CC(CSC(=O)C(C)(C)C)C(=O)N(CC(=O)O)C1CCCC1 (centres undefined),3.7,0.15,–
C[C@H](CSC(=O)C(C)(C)C)C(=O)N(CC(=O)O)C1CCCC1 [PIVOPRIL],3.6,0.058,0.17
CC(=O)SCC(C)C(=O)N(CC(=O)O)c1ccc2c(c1)CCC2 (centres undefined),0.048,1.5,–
CC(CS)C(=O)N(CC(=O)O)C(C)C (centres undefined),0.072,–,–
C#CCN(CC(=O)O)C(=O)C(C)CSC(C)=O (centres undefined),4.5,–,–
CC(=O)SCC(C)C(=O)N(CC(=O)O)C1CC2CCC1C2 (stereo in doubt; 30),0.02,–,–
CC(=O)SCC(C)C(=O)N(CC(=O)O)C(C)C (centres undefined),5.9,–,–
CC(=O)SCC(C)C(=O)N(CC(=O)O)c1ccc(C(C)C)cc1 (centres undefined),0.06,–,–
CC(CS)C(=O)N(CC(=O)O)C1CCC1 (centres undefined),0.018,0.3,–
CC(=O)SCC(C)C(=O)N(CC(=O)O)C1CCC2CC1C2(C)C (centres undefined),0.045,–,–
CC(CS)C(=O)N(CC(=O)O)C1CC1 (centres undefined),0.03,0.3,–
